Source: ChEMBL document CHEMBL1137547, “Synthesis and antifungal activities of novel 2-aminotetralin derivatives” (2007)
Converted amounts (≈) assume the structure as drawn.

Tests used:
Format in all cases: functional
Candida albicans [1] = test: Antifungal activity against fluconazole-resistant Candida albicans 01010 after 24 hrs
In short: (§1)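 Broth serial dilution MIC per NCCLS in 96-well format; medium RPMI 1640 buffered with 0.165 M MOPS; compounds dissolved in DMSO and serially diluted in medium; clinical C. albicans isolates incubated at 35 °C, read at 24 h; MIC = lowest concentration giving turbidity […] inhibition relative to growth control; fluconazole and I-6 as control drugs.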

Candida albicans [2] = test: Antifungal activity against fluconazole-resistant Candida albicans 18 after 24 hrs; in short: as §1
Trichophyton rubrum = test: Antifungal activity against Trichophyton rubrum
In short: (§2)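 Dermatophytes were tested by NCCLS serial dilution in RPMI 1640 with 0.165 M MOPS and incubated at 28 °C. Compounds were dissolved in DMSO and diluted in medium. Strains came from ATCC or clinical isolates. The MIC was read at 7 d as the lowest concentration reducing turbidity by ≥80% relative to the drug-free control.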

Cryptococcus neoformans = test: Antifungal activity against Cryptococcus neoformans after 72 hrs
In short: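 Cryptococcus neoformans was tested by NCCLS serial dilution in MOPS-buffered (0.165 M) RPMI 1640 at 35 °C. Compounds were dissolved in DMSO and diluted in medium. The MIC was read at 72 h as the lowest concentration giving turbidity inhibition of ≥80% relative to the growth control.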

Fonsecaea compacta = test: Antifungal activity against Fonsecaea compacta
In short: (§3)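 NCCLS broth serial dilution in RPMI 1640 buffered with 0.165 M MOPS. Compounds were dissolved in DMSO and serially diluted in medium. Strains came from ATCC or clinical isolates. The growth MIC for filamentous fungi was read at 7 d, taken as the lowest concentration giving ≥80% turbidity inhibition versus the growth control.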

Candida albicans [3] = test: Antifungal activity against fluconazole-resistant Candida albicans 25 after 24 hrs; in short: as §1
Aspergillus fumigatus = test: Antifungal activity against Aspergillus fumigatus; in short: as §3
Microsporum = test: Antifungal activity against Microsporum gypseum; in short: as §2
Candida parapsilosis = test: Antifungal activity against Candida parapsilosis after 24 hrs; conditions: Lodderomyces parapsilosis
In short: (§4)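 Candida yeasts were tested by NCCLS microdilution in RPMI 1640 buffered with 0.165 M MOPS and incubated at 35 °C. Compounds were dissolved in DMSO and serially diluted in medium. Isolates came from ATCC or the clinic. The MIC was read at 24 h as the lowest concentration achieving ≥80% growth inhibition versus the control.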

Candida albicans [4] = test: Antifungal activity against Candida albicans after 24 hrs; in short: as §4
Candida albicans [5] = test: Antifungal activity against fluconazole-resistant Candida albicans 0511655 after 24 hrs; in short: as §1

Compound	MIC (Candida albicans [1])	MIC (Candida albicans [2])	MIC (Trichophyton rubrum)	MIC (Cryptococcus neoformans)	MIC (Fonsecaea compacta)	MIC (Candida albicans [3])	MIC (Aspergillus fumigatus)	MIC (Microsporum)	MIC (Candida parapsilosis)	MIC (Candida albicans [4])	MIC (Candida albicans [5])
CCCCCCCCNC1CCc2cc(OC)ccc2C1 (configuration not stated)	16 µM (≈ 4.63 µg/mL)	8 µM (≈ 2.32 µg/mL)	8 µM (≈ 2.32 µg/mL)	16 µM (≈ 4.63 µg/mL)	8 µM (≈ 2.32 µg/mL)	8 µM (≈ 2.32 µg/mL)	> 64 µM	8 µM (≈ 2.32 µg/mL)	16 µM (≈ 4.63 µg/mL)	0.0625 µM (≈ 0.0181 µg/mL)	8 µM (≈ 2.32 µg/mL)
CCCCCCCCNC1CCc2cc(O)ccc2C1 (configuration not stated)	4 µM (≈ 1.1 µg/mL)	4 µM (≈ 1.1 µg/mL)	4 µM (≈ 1.1 µg/mL)	8 µM (≈ 2.2 µg/mL)	2 µM (≈ 0.551 µg/mL)	2 µM (≈ 0.551 µg/mL)	> 64 µM	16 µM (≈ 4.41 µg/mL)	16 µM (≈ 4.41 µg/mL)	0.0625 µM (≈ 0.0172 µg/mL)	4 µM (≈ 1.1 µg/mL)
CCCCCCCCCNC1CCc2c(cccc2OC)C1 (configuration not stated)	16 µM (≈ 4.86 µg/mL)	16 µM (≈ 4.86 µg/mL)	2 µM (≈ 0.607 µg/mL)	2 µM (≈ 0.607 µg/mL)	0.5 µM (≈ 0.152 µg/mL)	8 µM (≈ 2.43 µg/mL)	8 µM (≈ 2.43 µg/mL)	4 µM (≈ 1.21 µg/mL)	0.5 µM (≈ 0.152 µg/mL)	0.0625 µM (≈ 0.019 µg/mL)	16 µM (≈ 4.86 µg/mL)
CCCCCCCCCNC1CCc2cc(O)ccc2C1 (configuration not stated)	4 µM (≈ 1.16 µg/mL)	4 µM (≈ 1.16 µg/mL)	1 µM (≈ 0.289 µg/mL)	0.5 µM (≈ 0.145 µg/mL)	1 µM (≈ 0.289 µg/mL)	2 µM (≈ 0.579 µg/mL)	32 µM (≈ 9.26 µg/mL)	0.5 µM (≈ 0.145 µg/mL)	4 µM (≈ 1.16 µg/mL)	0.0625 µM (≈ 0.0181 µg/mL)	4 µM (≈ 1.16 µg/mL)
CCCCCCCCCCNC1CCc2cc(O)ccc2C1 (configuration not stated)	4 µM (≈ 1.21 µg/mL)	2 µM (≈ 0.607 µg/mL)	0.0625 µM (≈ 0.019 µg/mL)	1 µM (≈ 0.303 µg/mL)	0.25 µM (≈ 0.0759 µg/mL)	2 µM (≈ 0.607 µg/mL)	16 µM (≈ 4.86 µg/mL)	8 µM (≈ 2.43 µg/mL)	2 µM (≈ 0.607 µg/mL)	0.0625 µM (≈ 0.019 µg/mL)	2 µM (≈ 0.607 µg/mL)
CCCCCCCCCCNC1CCc2cccc(O)c2C1 (configuration not stated)	16 µM (≈ 4.86 µg/mL)	16 µM (≈ 4.86 µg/mL)	8 µM (≈ 2.43 µg/mL)	16 µM (≈ 4.86 µg/mL)	64 µM (≈ 19.4 µg/mL)	4 µM (≈ 1.21 µg/mL)		> 64 µM	16 µM (≈ 4.86 µg/mL)	0.0625 µM (≈ 0.019 µg/mL)	16 µM (≈ 4.86 µg/mL)
CCCCCCCCCCNC1CCc2ccc(OC)cc2C1 (configuration not stated)	4 µM (≈ 1.27 µg/mL)	4 µM (≈ 1.27 µg/mL)	1 µM (≈ 0.318 µg/mL)	1 µM (≈ 0.318 µg/mL)	1 µM (≈ 0.318 µg/mL)	2 µM (≈ 0.635 µg/mL)	16 µM (≈ 5.08 µg/mL)	2 µM (≈ 0.635 µg/mL)	0.25 µM (≈ 0.0794 µg/mL)	0.0625 µM (≈ 0.0198 µg/mL)	4 µM (≈ 1.27 µg/mL)
CCCCCCCCCCNC1CCc2c(O)cccc2C1 (configuration not stated)	16 µM (≈ 4.86 µg/mL)	32 µM (≈ 9.71 µg/mL)	4 µM (≈ 1.21 µg/mL)	1 µM (≈ 0.303 µg/mL)	1 µM (≈ 0.303 µg/mL)	32 µM (≈ 9.71 µg/mL)	> 64 µM	1 µM (≈ 0.303 µg/mL)	32 µM (≈ 9.71 µg/mL)	0.0312 µM (≈ 0.00948 µg/mL)	32 µM (≈ 9.71 µg/mL)
CCCCCCCCCCCCCCNC1CCc2c(cccc2OC)C1 (configuration not stated)			8 µM (≈ 2.99 µg/mL)	32 µM (≈ 12 µg/mL)	64 µM (≈ 23.9 µg/mL)		> 64 µM	> 64 µM	> 64 µM	> 64 µM	
CCCCCCCCCCCCCCNC1CCc2ccc(OC)cc2C1 (configuration not stated)			0.0625 µM (≈ 0.0234 µg/mL)	16 µM (≈ 5.98 µg/mL)	64 µM (≈ 23.9 µg/mL)		> 64 µM	4 µM (≈ 1.49 µg/mL)	> 64 µM	4 µM (≈ 1.49 µg/mL)	
CCCCCCCCCNC1CCc2cc(OC)ccc2C1 (configuration not stated)	0.125 µM (≈ 0.0379 µg/mL)	0.0625 µM (≈ 0.019 µg/mL)	1 µM (≈ 0.303 µg/mL)	4 µM (≈ 1.21 µg/mL)	2 µM (≈ 0.607 µg/mL)	0.0625 µM (≈ 0.019 µg/mL)	64 µM (≈ 19.4 µg/mL)	4 µM (≈ 1.21 µg/mL)	0.5 µM (≈ 0.152 µg/mL)	0.0625 µM (≈ 0.019 µg/mL)	0.0625 µM (≈ 0.019 µg/mL)
CCCCCCCCCCNC1CCc2c(cccc2OC)C1 (configuration not stated)	8 µM (≈ 2.54 µg/mL)	4 µM (≈ 1.27 µg/mL)	1 µM (≈ 0.318 µg/mL)	1 µM (≈ 0.318 µg/mL)	1 µM (≈ 0.318 µg/mL)	4 µM (≈ 1.27 µg/mL)	16 µM (≈ 5.08 µg/mL)	4 µM (≈ 1.27 µg/mL)	8 µM (≈ 2.54 µg/mL)	0.0312 µM (≈ 0.00992 µg/mL)	8 µM (≈ 2.54 µg/mL)
CCCCCCCCCCCCCCNC1CCc2cc(OC)ccc2C1 (configuration not stated)			16 µM (≈ 5.98 µg/mL)	64 µM (≈ 23.9 µg/mL)	> 64 µM		> 64 µM	> 64 µM	> 64 µM	32 µM (≈ 12 µg/mL)	
C[C@@H]1[C@H](O)[C@@H](C)/C=C/C=C/C=C/C=C/C=C/C=C/C=C/[C@H](O[C@@H]2O[C@H](C)[C@@H](O)[C@H](N)[C@@H]2O)C[C@@H]2O[C@](O)(C[C@@H](O)C[C@@H](O)[C@H](O)CC[C@@H](O)C[C@@H](O)CC(=O)O[C@H]1C)C[C@H](O)[C@H]2C(=O)O [AMPHOTERICIN B]	0.64 µM (≈ 0.591 µg/mL)	2 µM (≈ 1.85 µg/mL)				0.5 µM (≈ 0.462 µg/mL)					0.25 µM (≈ 0.231 µg/mL)
OC(Cn1cncn1)(Cn1cncn1)c1ccc(F)cc1F [FLUCONAZOLE]	> 64 µM	> 64 µM	1 µM (≈ 0.306 µg/mL)	2 µM (≈ 0.613 µg/mL)	16 µM (≈ 4.9 µg/mL)	> 64 µM	> 64 µM	16 µM (≈ 4.9 µg/mL)	0.5 µM (≈ 0.153 µg/mL)	8 µM (≈ 2.45 µg/mL)	> 64 µM
CCC(C)n1ncn(-c2ccc(N3CCN(c4ccc(OCC5COC(Cn6cncn6)(c6ccc(Cl)cc6Cl)O5)cc4)CC3)cc2)c1=O (configuration not stated) [ITRACONAZOLE]	> 64 µM	> 64 µM				> 64 µM					64 µM (≈ 45.2 µg/mL)
CC(=O)N1CCN(c2ccc(OC[C@@H]3CO[C@@](Cn4ccnc4)(c4ccc(Cl)cc4Cl)O3)cc2)CC1 [KETOCONAZOLE]	8 µM (≈ 4.25 µg/mL)	4 µM (≈ 2.13 µg/mL)				8 µM (≈ 4.25 µg/mL)					8 µM (≈ 4.25 µg/mL)
CN(C/C=C/C#CC(C)(C)C)Cc1cccc2ccccc12 [TERBINAFINE]	32 µM (≈ 9.33 µg/mL)	8 µM (≈ 2.33 µg/mL)				4 µM (≈ 1.17 µg/mL)					8 µM (≈ 2.33 µg/mL)
